For series [1], the system named is Plasma. As to the kind of experiment: Anticoagulant activity in Wistar albino rat plasma assessed as prothrombin time at 0.1 mg/kg, ip. Format: functional. The conditions noted are these: route intraperitoneal. The procedure, abridged:
(§1)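 Adult Wistar rats (2.5 months, 220–250 g), three per compound and control, were given a single i.p. dose of 0.1 or 0.5 mg/kg in ethanol solution and sacrificed 24 h later. […] Plasma prothrombin time was measured by Quick method and reported in seconds and as INR, from at least three measurements.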

Series [2] has as its system Plasma. As to the kind of experiment: Anticoagulant activity in human plasma assessed as prothrombin time at 1 mg/ml. The series is classed as functional. In outline: (§2)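 Frozen human plasma (blood type A+) was used. Compounds were prepared at 1 mg/mL in a vehicle of 96% EtOH, 0.9% NaCl, 20% glycerol and phosphate buffer pH 7. Prothrombin time was measured by Quick method and reported in seconds and as INR, with SD from at least three measurements.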

The test system of series [3] is Plasma. Nature of the series: Anticoagulant activity in Wistar albino rat plasma assessed as fibrinogen level. Format: functional. In outline:
(§3)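 Adult albino Wistar rats (2.5 months old, 220–250 g), three per compound and control. […] Fibrin time and fibrinogen were determined on plasma. Fibrinogen was quantified by biuret method at 540 nm. At least three measurements, reported with standard deviation.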

Series [4] has as its system Plasma. Nature of the series: Anticoagulant activity in Wistar albino rat plasma assessed as prothrombin time at 0.5 mg/kg, ip. Format: functional. To be noted: route intraperitoneal. In outline:
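Adult Wistar rats (2.5 months, 220–250 g), three per compound and control, were given a single i.p. dose of 0.1 or 0.5 mg/kg in ethanol solution and sacrificed 24 h later. Plasma prothrombin time was measured by Quick method and reported in seconds and as INR, from at least three measurements.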

In series [5] the test system is Plasma. Nature of the series: Anticoagulant activity in Wistar albino rat plasma assessed as international normalized ratio at 0.1 mg/kg, ip. The series is classed as functional. To be noted: route intraperitoneal. In outline:
as §1

The subject of series [6] is Rattus norvegicus. Nature of the series: Hepatotoxicity in Wistar albino rat assessed as change in serum protein level at 0.5 mg/kg, ip measured after 24 hrs. Format: toxicity, organism-based. Set-up: dose 0.5 mg/kg, route intraperitoneal. The conditions noted are these: in vivo.
Series [7] has as its system Plasma. Nature of the series: Anticoagulant activity in human plasma assessed as international normalized ratio at 1 mg/ml. Format: functional. In outline: as §2
The subject of series [8] is Plasma. As to the kind of experiment: Anticoagulant activity in Wistar albino rat plasma assessed as fibrin time. The series is classed as functional. The procedure, abridged: as §3
For series [9], the system named is Rattus norvegicus. As to the kind of experiment: Anticoagulant activity in Wistar rats in vivo assessed as prothrombin time.
The test system of series [10] is Plasma. Nature of the series: Anticoagulant activity in Wistar albino rat plasma assessed as international normalized ratio at 0.5 mg/kg, ip. The series is classed as functional. To be noted: route intraperitoneal. The procedure, abridged:
as §1

The test system of series [11] is Rattus norvegicus. Nature of the series: Hepatotoxicity in Wistar albino rat assessed as change in serum albumin level at 0.5 mg/kg, ip measured after 24 hrs. The series is classed as toxicity, organism-based. Set-up: dose 0.5 mg/kg, route intraperitoneal. The conditions noted are these: in vivo.
For series [12], the system named is Rattus norvegicus. As to the kind of experiment: Hepatotoxicity in Wistar albino rat assessed as change in serum albumin level at 0.5 mg/kg/day, ip administered for 5 days. Format: toxicity, organism-based. Set-up: route intraperitoneal. To be noted: in vivo, 120 h.
For series [13], the system named is Rattus norvegicus. As to the kind of experiment: Hepatotoxicity in Wistar albino rat assessed as change in serum protein level at 0.5 mg/kg/day, ip administered for 5 days. Format: toxicity, organism-based. Also noted: route intraperitoneal. The conditions noted are these: in vivo, 120 h.

Each structure is given as a SMILES string.

`C/C(=C(\C#N)C(=O)O)c1c(O)c2ccccc2oc1=O`: the PT in series [1] worked out at 8.2 s; in series [2], 21 s; in [4] it was 9.2 s. The Activity stood at 0.5 g/L in series [3]; 68.9 g/L in [6]; 38.6 g/L in [11]; 38.6 g/L in series [12]; 68.9 g/L in [13]. In addition, the results for the Ratio in [5], in series [7] and in [10] were 0.66, 2.25 and 0.69, respectively. The Time in [8] is 196.8 s. The half-maximal inhibitory concentration (IC50) in series [9] was 2340 µM.

A word on the IC50: it is the concentration needed to halve the response being measured.

Source of the values: ChEMBL document CHEMBL2046403, “Biochemical and pharmacological evaluation of 4-hydroxychromen-2-ones bearing polar C-3 substituents as anticoagulants” (Eur J Med Chem, 2012).
